# Test results from ChEMBL document CHEMBL1150626, “Interiotherins C and D, two new lignans from Kadsura interior and antitumor-promoting effects of related neolignans on Epstein-Barr virus activation” (J Nat Prod, 2002).
# Legend:
# Type in all cases: cell-based
# Raji [1] = experiment: Inhibition of TPA-induced EBV-early antigen activation in human Raji cells assessed as EA activation at 100 mol ratio relative to TPA; parameters: scale not given: the % may be the effect or the level left; details: human gammaherpesvirus 4
# Raji [2] = experiment: Inhibition of TPA-induced EBV-early antigen activation in human Raji cells assessed as EA activation at 10 mol ratio relative to TPA; parameters: scale not given: the % may be the effect or the level left; details: human gammaherpesvirus 4
# Raji [3] = experiment: Inhibition of TPA-induced EBV-early antigen activation in human Raji cells assessed as EA activation at 500 mol ratio relative to TPA; parameters: scale not given: the % may be the effect or the level left; details: human gammaherpesvirus 4
# Raji [4] = experiment: Inhibition of TPA-induced EBV-early antigen activation in human Raji cells assessed as EA activation at 1000 mol ratio relative to TPA; parameters: scale not given: the % may be the effect or the level left; details: human gammaherpesvirus 4
# Raji [5] = experiment: Cytotoxicity against human Raji cells at 1000 mol ratio by trypan blue staining method
# Outline: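 Viability was assessed by trypan blue staining in Raji cells treated as in the EBV-EA assay: 48 h at 37 °C with n-butyric acid 4 mM, TPA and test compound in DMSO. Results are expressed as percent viable cells.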
smiles,measurement,setting,value
COc1cc2c(c(OC)c1OC)-c1c(cc3c(c1OC)OCO3)C[C@H](C)[C@](C)(O)C2,Activity,Raji [1],78.3%
same,Activity,Raji [2],96.6%
same,Activity,Raji [3],52.5%
same,Activity,Raji [4],7.1%
COc1cc2c(c(OC)c1OC)-c1c(cc3c(c1OC)OCO3)[C@H](OC(C)=O)[C@H](C)[C@H](C)C2 [KADSURIN],Activity,Raji [1],79.9%
same,Activity,Raji [2],100%
same,Activity,Raji [5],60%
same,Activity,Raji [3],58.3%
same,Activity,Raji [4],15%
C/C=C(/C)C(=O)O[C@H]1c2cc3c(c4c2C(C(=O)C(=O)OC)(CO4)/C(=C/C(=O)OC)C[C@@H](C)[C@H]1C)OCO3 (stereo not given in full) [HETEROCLITIN F],Activity,Raji [1],82.4%
same,Activity,Raji [2],100%
same,Activity,Raji [5],60%
same,Activity,Raji [3],58.9%
same,Activity,Raji [4],16.5%
C/C=C(/C)C(=O)O[C@H]1c2cc3c(c4c2[C@@]2(CO4)C(=O)C(OC)=C(OC)C=C2C[C@@H](C)[C@H]1C)OCO3 [HETEROCLITIN D],Activity,Raji [1],76.2%
same,Activity,Raji [2],100%
same,Activity,Raji [5],70%
same,Activity,Raji [3],54.7%
same,Activity,Raji [4],9.4%
COc1cc2c(c(OC)c1OC)-c1c(cc3c(c1OC)OCO3)C[C@H](C)[C@@](C)(O)C2 [GOMISIN A],Activity,Raji [5],70%
C/C=C(/C)C(=O)O[C@H]1c2cc3c(c(OC)c2-c2c(cc4c(c2OC)OCO4)C[C@H](C)[C@]1(C)O)OCO3 [INTERIOTHERIN B],Activity,Raji [1],80.3%
same,Activity,Raji [2],100%
same,Activity,Raji [5],60%
same,Activity,Raji [3],57.2%
same,Activity,Raji [4],11.6%
COc1cc2c(c(OC)c1OC)-c1c(cc3c(c1OC)OCO3)C[C@H](C)[C@](C)(O)[C@H]2OC(=O)c1ccccc1 [GOMISIN C],Activity,Raji [1],87.4%
same,Activity,Raji [2],100%
same,Activity,Raji [5],60%
same,Activity,Raji [3],60.2%
same,Activity,Raji [4],19.7%
COc1cc2c(c(OC)c1OC)-c1c(cc3c(c1OC)OCO3)[C@H](OC(=O)c1ccccc1)[C@@](C)(O)[C@@H](C)C2 [GOMISIN G],Activity,Raji [1],81.4%
same,Activity,Raji [2],100%
same,Activity,Raji [5],60%
same,Activity,Raji [3],59.2%
same,Activity,Raji [4],18.9%
COc1c2c(cc3c1-c1c(cc4c(c1OC)OCO4)[C@H](OC(=O)c1ccccc1)[C@@H](C)[C@@H](C)C3)OCO2 [INTERIOTHERIN A],Activity,Raji [1],85.7%
same,Activity,Raji [2],100%
same,Activity,Raji [5],60%
same,Activity,Raji [3],60.1%
same,Activity,Raji [4],18.3%
COc1cc2c(c(OC)c1OC)-c1c(cc3c(c1OC)OCO3)[C@@H]1O[C@H]2[C@@H](C)[C@H]1C [NEOKADSURANIN],Activity,Raji [1],72.9%
same,Activity,Raji [2],92.6%
same,Activity,Raji [5],70%
same,Activity,Raji [3],51.6%
same,Activity,Raji [4],4.7%
C/C=C(/C)C(=O)O[C@H]1c2cc3c(c4c2[C@@]2(CO4)C(=O)C(=O)C(OC)=C/C2=C/[C@@H](C)[C@H]1C)OCO3 [INTERIOTHERIN D],Activity,Raji [1],75%
same,Activity,Raji [2],94.8%
same,Activity,Raji [5],60%
same,Activity,Raji [3],55.8%
same,Activity,Raji [4],11.5%
C/C=C(/C)C(=O)O[C@H]1c2cc3c(c4c2[C@]2(CO4)C(=CC(=O)C(OC)=C2OC)C[C@@H](C)[C@H]1C)OCO3 [INTERIORIN],Activity,Raji [1],77.4%
same,Activity,Raji [2],100%
same,Activity,Raji [5],60%
same,Activity,Raji [3],52%
same,Activity,Raji [4],13.5%
C/C=C(/C)C(=O)O[C@H]1c2cc3c(c(OC)c2-c2c(cc4c(c2OC)OCO4)C[C@H](C)[C@@H]1C)OCO3 [ANGELOYLGOMISIN R],Activity,Raji [1],79%
same,Activity,Raji [2],100%
same,Activity,Raji [5],60%
same,Activity,Raji [3],55.6%
same,Activity,Raji [4],10.6%
C/C=C(/C)C(=O)O[C@H]1c2cc(OC)c(OC)c(OC)c2-c2c(cc3c(c2OC)OCO3)[C@H](OC(C)=O)[C@H](C)[C@@H]1C [INTERIOTHERIN C],Activity,Raji [1],78.9%
same,Activity,Raji [2],100%
same,Activity,Raji [5],60%
same,Activity,Raji [3],59%
same,Activity,Raji [4],16%
COc1c2c(cc3c1-c1c(cc4c(c1OC)OCO4)C[C@H](C)[C@H](C)C3)OCO2 [SCHISANDRIN C],Activity,Raji [1],73.6%
same,Activity,Raji [2],92.1%
same,Activity,Raji [5],70%
same,Activity,Raji [3],50.7%
same,Activity,Raji [4],2.6%
